Only a selection was taken, and hits are over-represented in it overall.
CHOP inhibitor – blocks CHOP induction under ER stress; CHO-K1 CHOP-promoter luciferase, tunicamycin-induced, 15-18 h; inhibition, % at 10 µM; hit rate 3.8% among 220,000; AID 2732;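 active = compounds that reduced the stress-induced luciferase reporter signal by more than about 70% of percent inhibition, limit read from the data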;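 also: 0% = tunicamycin plus vehicle and 100% = wells without tunicamycin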
UPR CHOP act – apoptotic UPR (CHOP) activation; CHO-CHOP luciferase reporter, luminescence; percent of tunicamycin response over DMSO baseline; activation, % at 10 µM; hit rate 0.34% among 330,000;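 active = at 10 µM dose, activation of 40% or more, normalized to positive control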;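 also: 100% = tunicamycin at 10 µg/mL and 0% = DMSO alone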
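assay system = CHO CHOP reporter cells | amount = 500 CHO-CHOP cells per well | buffer or medium = F12 with 10% FBS | incubation = 16-18 h cell attachment, then 6 h compound exposure, 37 °C | detection = luminescence read with Steady-Glo | read-out = percent activation relative to tunicamycin control | controls = tunicamycin high control, DMSO low control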
UPR XBP1 act – activators of adaptive arm of unfolded protein response (XBP1) | CHO-XBP1 luciferase reporter, IRE1-XBP1 UPR activation, luminescence; percent of tunicamycin response, DMSO as zero | activation, % at 20 µM | hit rate 0.33% among 330,000 | AID 463104;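 active = versus positive control, 20 µM dose yields 30% or more activation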;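 also: 100% = tunicamycin at 10 µg/mL and 0% = DMSO only wells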
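Assay system: CHO-XBP1 luciferase reporter cells; Schedule: 6 h treatment, 37 °C; Detection: glow luminescence from Steady-Glo reagent; Benchmarks: high control tunicamycin 10 µg/mL final, low control DMSO vehicle only.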
TLR9-MyD88 inh – blocks human TLR9 binding to MyD88; AID 504734; CHO BLA complementation TLR9-MyD88, CCF4 FRET ratio; Q9NR96+Q99836; inhibition, % at 4.98 µM; hit rate 0.21% among 340,000;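 active = inhibition above the mean over all tested compounds plus 3 SD, cut at about 21% in these data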;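 also: 0% = DMSO only wells and 100% = clavulanate BLA inhibitor control wells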
TLR4 MyD88 comp – blocks binding of human TLR4 to MyD88 | inhibition, % at 8.4 µM | HeLa CL3-4 TLR4/MyD88 BLA complementation, FRET ratio | hit rate 0.18% among 200,000 | AID 861 | O00206+Q99836; in the data active = inhibition above about 25%;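 also: 0% = vehicle and 100% = reference inhibitor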
NOD2 RIPK2 PPI – blocks binding of human NOD2 to RIPK2; inhibition, % at 4.98 µM; O43353; hit rate 0.38% among 360,000; CHO BLA complementation NOD2-RIPK2, CCF4 ratio; in the data active = inhibition above about 21%;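 also: 0% = vehicle only and 100% = reference blocker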
Target sequence (O43353 whole entry, looked up): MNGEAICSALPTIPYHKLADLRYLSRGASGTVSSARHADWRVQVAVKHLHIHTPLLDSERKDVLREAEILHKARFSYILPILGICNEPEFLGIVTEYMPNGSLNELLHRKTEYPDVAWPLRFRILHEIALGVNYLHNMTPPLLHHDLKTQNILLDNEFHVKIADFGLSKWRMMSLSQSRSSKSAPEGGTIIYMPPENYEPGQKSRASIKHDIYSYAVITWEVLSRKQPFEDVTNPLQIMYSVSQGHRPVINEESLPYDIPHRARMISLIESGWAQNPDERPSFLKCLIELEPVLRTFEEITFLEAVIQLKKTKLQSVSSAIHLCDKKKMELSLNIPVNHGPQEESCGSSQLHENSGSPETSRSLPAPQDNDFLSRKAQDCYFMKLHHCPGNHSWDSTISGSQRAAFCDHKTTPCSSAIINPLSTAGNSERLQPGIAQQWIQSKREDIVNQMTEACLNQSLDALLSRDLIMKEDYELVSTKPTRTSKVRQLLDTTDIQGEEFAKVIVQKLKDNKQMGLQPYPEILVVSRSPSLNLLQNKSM
The depositor's hits bear a star; . = not tested or not shown.

SMILES	CHOP inhibitor	UPR CHOP act	UPR XBP1 act	TLR9-MyD88 inh	TLR4 MyD88 comp	NOD2 RIPK2 PPI
CC(C)=CCC/C(C)=C/CCC(C)NCCN1CCNCC1 (stereo not given)	95*	-1	-7	.	14	.
O=c1cc2c(nn1Cc1c(Cl)cccc1Cl)-c1ccccc1CC2	85*	6	2	-12	0	-4
O=C(Cc1ccccc1)NCc1ccc2c(c1)OCO2	-14	5	-1	0	7	-1
O=C(CSc1cccc(C(F)(F)F)c1)NC(=O)NCc1ccco1	82*	0	-2	-1	-4	-1
O=C(NCCc1ccccc1)C1C(=O)Nc2ccccc2C(=O)N1C1CCCCC1 (stereo not given)	.	.	.	.	.	-2
CC(=O)Nc1ccc(-c2ccnc3c2CC(C)(C(=O)Nc2cccc(OC(F)(F)F)c2)O3)cc1 (stereo not given)	.	.	.	.	.	18
Cc1ccc(-n2c(C)cc(/C=c3/sc4nc5ccccc5n4c3=O)c2C)cc1	85*	-9	-14	.	11	.
C[C@@H]1[C@@H](Sc2ccccc2)CC(=O)O[C@@H]1c1ccc(-c2ccccc2)cc1	.	12	-1	7	.	1
Cc1cc(C)n(-c2nc(NC(C)C)nc(NC(C)C)n2)n1	-168	36	10	-7	6	-1
CCCCn1nnnc1C1(C)CCC(=O)N1CCc1ccc(OC)c(OC)c1 (stereo not given)	.	.	.	.	.	-14
Cc1cc(C)n(-c2nnc(NC(C)(C)C)nn2)n1	-17	3	-4	-5	-7	-6
CC(C)CCOc1ccc(/C=C2\CCn3c2nc2cc(C(=O)O)ccc2c3=O)cc1	90*	.	.	-6	-10	-14
CCc1nc(Nc2ccccc2OC)c2oc3ccccc3c2n1	.	2	6	-2	.	-12
CCCS(=O)(=O)NC(=O)C1(C)CCN(C(=O)c2ccc3c(c2)OCO3)C1 (stereo not given)	.	.	.	.	.	3
Cc1nc2c3cc(F)ccc3n(Cc3ccccc3F)c2s1	11	-1	7	3	-9	-2
CN(C)c1ccc(CC(=O)N2CCCC(c3cc(C(=O)Nc4ccc(F)c(Cl)c4)no3)C2)cc1 (stereo not given)	.	.	.	.	.	-9
CCOc1ccc(Oc2cc(NC(=O)c3ccco3)cc([N+](=O)[O-])c2)cc1	87*	.	.	-4	1	-6
Clc1ccc(/C=C\c2nccc3c2[nH]c2ccccc23)cc1	0	.	.	-74	-107	-57
Cc1ccc2[nH]c(=O)c(CNS(=O)(=O)c3ccccc3)c(-c3ccccc3)c2c1	87*	1	1	3	-1	8
Cc1occc1C(=O)Nc1cccc(C(F)(F)F)c1	48	0	0	13	-3	6
COc1ccc(CC(=O)Nc2nc(OCCN3CCCC3=O)cnc2-c2cccc(C(F)(F)F)c2)cc1	.	.	.	.	.	0
Cc1ccc(S(=O)(=O)N2C[C@H]3C(=O)C[C@@H](c4ccc(Cl)cc4)N(S(=O)(=O)c4ccccc4C)[C@H]3C[C@H]2c2cccc(Cl)c2)cc1	.	.	.	-10	.	0
CCCCSc1nnc(CNC(=O)C23CC4CC(CC(C4)C2)C3)n1Cc1ccccc1	85*	-1	2	-2	-7	14
C[C@H](CO)N1C[C@H](C)[C@H](CN(C)S(=O)(=O)c2ccc(-n3cccn3)cc2)OCc2cnnn2CCCC1=O	.	.	.	-12	.	2
COc1ccc2ccccc2c1C=NN1CCCCC1	.	.	.	13	.	1
SMILES	CHOP inhibitor	UPR CHOP act	UPR XBP1 act	TLR9-MyD88 inh	TLR4 MyD88 comp	NOD2 RIPK2 PPI
COc1ccc(Br)cc1C1=CC(=O)C[C@H](c2ccc(F)cc2)C1	.	.	.	-7	.	2
COc1ccc([C@H]2C[C@H](O)[C@@H](n3cc(C4CC4)nn3)CN2C(=O)C2CCCCC2)cc1	.	.	.	-8	.	0
Cc1ccccc1CS(=O)(=O)Cc1ccc(C(=O)NCCCN2CCCC2=O)o1	73*	1	1	-3	-8	8
CC(C)(CC(=O)N1CCN(c2ccc(Cl)cc2)CC1)CC1=NS(=O)(=O)c2ccccc2N1	71*	6	2	-3	4	1
CC(=O)Nc1sc2c(c1C(c1cccc(Cl)c1)N1CCN(CCO)CC1)CCCC2 (stereo not given)	38	1	0	0	-7	-1
Cc1ccc(C(C)C)c(OCC(=O)NN=C2CCCCCCC2)c1	83*	1	-1	-18	-4	3
CCc1ccccc1N1CCN(S(=O)(=O)c2ccc(F)c(C)c2)CC1	74*	-2	-1	-2	3	-4
Cc1ccc(NS(=O)(=O)c2cc(C(=O)NCCSc3ccc(C)cc3)ccc2C)cc1	45	2	-4	-1	1	5
N=C(N)SCc1cn(-c2ccccc2)nc1-c1ccc(Br)cc1	106*	.	.	-10	5	7
Cc1ccc(OCCCC(=O)Nc2ccc(Br)cc2)cc1	74*	-1	-2	3	2	0
C=CCn1c(-c2ccc(S(=O)(=O)N3CCOCC3)cc2)csc1=Nc1ccccc1	72*	1	3	-10	4	-2
Clc1ccccc1C1CC(c2ccccc2)Nc2ncnn21 (stereo not given)	92*	-1	-1	-4	4	-1
CCOc1ccc(Cl)cc1-c1cc(C(=O)Nc2ccc(C(C)C)cc2)[nH]n1	.	.	.	.	.	-9
Cc1ccc(S(=O)(=O)N2C[C@H]3C(=O)C[C@@H](c4cccc(C)c4)N(S(=O)(=O)c4ccc(C)cc4)[C@H]3C[C@H]2c2ccccc2)cc1	.	.	.	.	.	-14
CCOc1ccc(N(C(=O)CNC(=O)c2cccs2)C(C(=O)NCC2CCCO2)c2ccc(OC)c(OC)c2)cc1 (stereo not given)	4	0	-3	3	2	-1
Cc1ccc(OCc2nc(-c3ccccc3)no2)cc1	19	8	2	4	.	-3
O=C(/C=C/c1ccc(Cl)cc1)N(c1ccccn1)C1CCCCC1	70*	0	-2	3	-8	-7
CCc1cccc(NC(=O)CS(=O)Cc2nc(-c3ccc(C)cc3)oc2C)c1 (stereo not given)	93*	0	-2	-7	6	1
Cc1oc2c(c1C(=O)NCc1cccnc1)C(=O)c1ccccc1C2=O	104*	-6	-8	.	-38	.
Cc1c(C)n(CC(O)CSc2ccccc2)c2ccccc12 (stereo not given)	.	.	.	.	.	-2
COc1ccc(O)c(C(=O)CC(=O)c2ccccc2)c1	93*	0	-10	.	8	.
Nc1ccccc1Nc1cc(-c2ccccc2)nn1-c1cccc(Cl)c1	90*	2	-1	-10	-11	6
Clc1ccc(CN2CCCCCCC2)cc1Cl	79*	-2	-3	1	-10	-5
